Test results: ChEMBL document CHEMBL1140564, “Macrocyclic ureas as potent and selective Chk1 inhibitors: an improved synthesis, kinome profiling, structure-activity relationships, and preliminary pharmacokinetics” (Bioorg Med Chem Lett, 2007)
Calls of active or inactive are those of the source. No cut-off for these calls is given here.

Columns and labels:
[1] = target: T1, Serine/threonine-protein kinase Chk1 (Homo sapiens, UniProt O14757); assay: Inhibition of Chk1
T1 sequence (O14757 whole entry): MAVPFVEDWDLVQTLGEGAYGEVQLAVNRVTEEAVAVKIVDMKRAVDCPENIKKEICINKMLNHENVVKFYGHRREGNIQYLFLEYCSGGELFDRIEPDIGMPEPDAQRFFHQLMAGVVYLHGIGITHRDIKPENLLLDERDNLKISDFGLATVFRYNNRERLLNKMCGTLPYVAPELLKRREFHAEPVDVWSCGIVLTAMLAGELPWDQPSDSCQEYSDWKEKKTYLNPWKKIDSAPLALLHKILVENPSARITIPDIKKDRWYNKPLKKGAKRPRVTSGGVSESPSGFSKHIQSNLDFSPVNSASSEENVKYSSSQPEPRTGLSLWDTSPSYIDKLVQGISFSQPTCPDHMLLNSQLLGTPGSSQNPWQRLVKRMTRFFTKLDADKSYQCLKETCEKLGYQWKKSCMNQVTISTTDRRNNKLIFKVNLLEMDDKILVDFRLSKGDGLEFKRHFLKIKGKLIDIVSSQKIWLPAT

[2] = Cell cycle arrest in H1299 cells by accumulation at G2/M phase by FACS assay; assay type: functional, cell-based; details: Homo sapiens, NCI-H1299
[3] = system: HeLa; assay: Cytotoxicity against HeLa cells by MTS assay; assay type: functional, cell-based; details: Homo sapiens
[4] = system: NCI-H1299; assay: Inhibition of doxorubicin-induced cell cycle arrest in H1299 cells at G2/M phase by FACS assay; assay type: functional, cell-based; details: Homo sapiens
In short: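 H1299 cells treated with 500 nM doxorubicin to induce G2/M arrest, with or without inhibitor at various concentrations, up to 10 μM. Cells stained with propidium iodide and DNA content analysed by FACS. EC50 for abrogation of the Dox-induced G2/M checkpoint.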

| Structure (SMILES) | IC50 [1] | EC50 [2] | EC50 [3] | EC50 [4] | Activity [2] | Activity [4] |
| --- | --- | --- | --- | --- | --- | --- |
| CCN(CC)c1cc2c(cc1Cl)NC(=O)Nc1cnc(C#N)c(n1)OCCCCO2 | 0.023 µM | > 10 µM | > 59.3 µM | > 10 µM |  |  |
| N#Cc1ncc2nc1OC/C=C\COc1cc(OCCO)c(Cl)cc1NC(=O)N2 | 0.001 µM | > 10 µM | > 59.3 µM | 1.9 µM |  |  |
| CNc1cc2c(cc1Cl)NC(=O)Nc1cnc(C#N)c(n1)OC/C=C\CO2 | 0.002 µM | > 10 µM | > 59.3 µM | > 10 µM |  |  |
| N#Cc1ncc2nc1OCCCCOc1cc(OCCO)c(Cl)cc1NC(=O)N2 | 0.008 µM | > 10 µM | > 59.3 µM | 3.2 µM |  |  |
| CN(C)c1cc2c(cc1Cl)NC(=O)Nc1cnc(C#N)c(n1)OCCCCO2 | 0.002 µM | > 10 µM | 54.5 µM | 0.54 µM |  |  |
| CCNc1cc2c(cc1Cl)NC(=O)Nc1cnc(C#N)c(n1)OCCCCO2 | 0.003 µM |  | > 59.3 µM |  | inactive | inactive |
| N#Cc1ncc2nc1OCCCCOc1cc(NC(=O)c3ccncc3)c(Cl)cc1NC(=O)N2 | 0.004 µM |  | 24.3 µM |  | inactive | inactive |
| CN(C)c1cc2c(cc1Cl)NC(=O)Nc1cnc(C#N)c(n1)OC/C=C\CO2 | 0.002 µM | > 10 µM | 18.7 µM | 1.7 µM |  |  |
| N#Cc1ncc2nc1OCCCCOc1cc(O)c(Cl)cc1NC(=O)N2 | 0.0003 µM |  | > 59.3 µM |  | inactive | inactive |
| N#Cc1ncc2nc1OCCCCOc1cc(P(=O)(O)O)c(Cl)cc1NC(=O)N2 | 0.008 µM |  | 17.4 µM |  | inactive | inactive |
| N#Cc1ncc2nc1OC/C=C\COc1cc(NC(=O)c3ccnc(Cl)c3)c(Cl)cc1NC(=O)N2 | 0.006 µM | > 10 µM | 5.4 µM | > 10 µM |  |  |
| N#Cc1ncc2nc1OC/C=C\COc1cc(N(CCO)CCO)c(Cl)cc1NC(=O)N2 | 0.001 µM |  | 34.1 µM |  | inactive | inactive |
| N#Cc1ncc2nc1OC/C=C\COc1cc(NC(=O)OCCN3CCOCC3)c(Cl)cc1NC(=O)N2 | 0.003 µM | > 10 µM | > 59.3 µM | > 10 µM |  |  |
| N#Cc1ncc2nc1OCCCCOc1cc(NC(=O)c3ccnc(Cl)c3)c(Cl)cc1NC(=O)N2 | 0.004 µM |  | > 59.3 µM |  | inactive | inactive |
| N#Cc1ncc2nc1OC/C=C\COc1cc(N)c(Cl)cc1NC(=O)N2 | 0.0003 µM | > 10 µM | > 59.3 µM | < 0.03 µM |  |  |
| N#Cc1ncc2nc1OCCCCOc1cc(OCCCN3CCOCC3)c(Cl)cc1NC(=O)N2 | 0.001 µM | > 10 µM | 5 µM | > 10 µM |  |  |
| N#Cc1ncc2nc1OC/C=C\COc1cc(O)c(Cl)cc1NC(=O)N2 | 0.0003 µM | > 10 µM | 45.7 µM | 0.7 µM |  |  |
| N#Cc1ncc2nc1OC/C=C\COc1cc(OC(=O)N3CCC(N4CCCCC4)CC3)c(Cl)cc1NC(=O)N2 | 0.001 µM | > 10 µM | 1.2 µM | > 10 µM |  |  |
